This note sets out measurements from ChEMBL document CHEMBL1132176, “Novel A,B,E-ring-modified camptothecins displaying high lipophilicity and markedly improved human blood stabilities” (J Med Chem, 1999).

Series [1] can be described thus: Stability parameter for the compound in human blood after 3h. The class given is ADME. As to conditions: read-out: Lactone.
Series [2] can be described thus: Stability parameter for the compound at a concentration of 1 uM in human serum albumin(HSA) after 3h. It counts as ADME. As to conditions: read-out: Lactone. A digest of the protocol:
(§1)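 Lactone-to-carboxylate hydrolysis followed by HPLC; drug at 1 μM incubated at 37 °C for 3 h in human whole blood, plasma, or PBS (pH 7.4) with or without physiologically relevant levels of HSA or albumin-free RBCs ((5 ± 1) × 10^6 cell/μL). Plasma continuously aerated with blood gas to hold pH 7.5 ± 0.1. Blood kept at 5 °C before start. Value is % lactone remaining.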

Series [3] in a line: Equilibrium association (binding) constant interacting with Unilamellar Vesicles of negatively charged DMPG in PBS buffer at pH 7.4 and 37 C. The class given is ADME. The essentials:
(§2)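 Fluorescence anisotropy titration of 1 μM drug (lactone form) with small unilamellar vesicles, in PBS at pH 7.4 and 37 °C. Anisotropy was read about 1 min after adding drug at each lipid concentration to limit lactone hydrolysis. Adsorption isotherms were constructed, and K was taken from the slopes of double-reciprocal plots, with 10% uncertainty.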

Series [4] in a line: Stability parameter for the compound in mouse blood after 3h. It counts as ADME. As to conditions: read-out: Lactone. The essentials: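 Drug was incubated in mouse blood at pH 7.4 and 37 °C for 3 h. Blood was kept at 5 °C after drawing and before the start. The percent lactone remaining was measured by HPLC.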
Series [5] can be described thus: Stability parameter for the compound at a concentration of 1 uM in red blood cells(RBC) after 3h. The settings on record: read-out: Lactone. It counts as ADME, cell-based. The essentials: as §1
Series [6] in a line: Stability parameter for the compound at a concentration of 1 uM in plasma after 3h. The settings on record: read-out: Lactone. The class given is ADME, cell-free. A digest of the protocol: as §1
Series [7] in a line: Equilibrium association (binding) constant interacting with Unilamellar Vesicles of electroneutral DMPC in PBSbuffer at pH 7.4 and 37 C. It counts as ADME. The essentials:
as §2

The nature of series [8]: Stability parameter for the compound at a concentration of 1 uM in phosphate-buffered saline(PBS, pH 7.4) after 3h. The settings on record: read-out: Lactone. The class given is physicochemical. A digest of the protocol: as §1
Series [9] can be described thus: Stability parameter for the compound at a concentration of 1 uM in whole human blood after 3h. The class given is ADME. The settings on record: read-out: Lactone. A digest of the protocol: as §1

In the case of `CCC1(O)CC(=O)OCc2c1cc1n(c2=O)Cc2c-1nc1ccccc1c2[Si](C)(C)C(C)(C)C` (stereo unspecified), the remaining at 3 h in series [1] is 87%; in [4], 80%. The remaining at 3 h, 1 µM in series [2] came out at 88.1%; in series [5] it was 92%; in [6] it was 85%; in series [8], 84.9%; in [9], 86.6%. In [3], the “K DMPG” value was 19000 M⁻¹. In addition, in [7], the “K DMPC” value turned out to be 14000 M⁻¹.
As for `CCC1(O)CC(=O)OCc2c1cc1n(c2=O)Cc2c-1nc1ccc(O)cc1c2[Si](C)(C)C(C)(C)C` (stereo unspecified), the results for the remaining at 3 h in series [1] and in [4] were 85% and 70%, respectively. In addition, the remaining at 3 h, 1 µM in series [2] is 82.9%; in series [5], 88.5%; in series [6], 61.5%; in series [8] it was 83.1%; in series [9], 84.9%. Besides, the “K DMPG” value in [3] was 4000 M⁻¹. Also, in [7], the “K DMPC” value came to 8000 M⁻¹.
Consider `CCC1(O)CC(=O)OCc2c1cc1n(c2=O)Cc2c-1nc1ccc(N)cc1c2[Si](C)(C)C(C)(C)C` (stereo unspecified), for which the remaining at 3 h was 85% in [1] and 61% in [4]. For the same molecule, the remaining at 3 h, 1 µM was determined as 86.8% in [2]; 85.5% in series [5]; 71.1% in series [6]; 83.7% in [8]; 85.2% in series [9]. Besides, the “K DMPG” value in series [3] turned out to be 9000 M⁻¹. Besides, the “K DMPC” value in series [7] stood at 9000 M⁻¹.
With `CCC(O)(CC(=O)O)c1cc2n(c(=O)c1CO)Cc1c-2nc2ccc(N)cc2c1[Si](C)(C)C(C)(C)C` (stereo unspecified), the “K DMPG” value in series [3] stood at 80 M⁻¹. Also, in [7], the “K DMPC” value turned out to be 800 M⁻¹.
For `CCC(O)(CC(=O)O)c1cc2n(c(=O)c1CO)Cc1c-2nc2ccc(O)cc2c1[Si](C)(C)C(C)(C)C` (stereo unspecified) the same measures were 100 M⁻¹ and 700 M⁻¹.
Turning to `CCC1(O)CC(=O)OCc2c1cc1n(c2=O)Cc2c-1nc1ccc(N)cc1c2[Si](C)(C)C` (stereo unspecified), the remaining at 3 h amounted to 56% in series [1] and 72% in series [4]. The remaining at 3 h, 1 µM was determined as 81.4% in series [2]; 84.8% in [5]; 40.3% in series [6]; 82.8% in series [8]; 56.4% in [9]. For the same molecule, the “K DMPG” value in series [3] is 800 M⁻¹. The “K DMPC” value in [7] worked out at 1400 M⁻¹.
Take `CC[C@@]1(O)C(=O)OCc2c1cc1n(c2=O)Cc2cc3ccccc3nc2-1` [CAMPTOTHECIN]: the results for the remaining at 3 h in series [1] and in series [4] were 7% and 20%, respectively. Moreover, the “K DMPG” value in series [3] was 100 M⁻¹. Besides, the “K DMPC” value in series [7] is 100 M⁻¹.
For `CC[C@@]1(O)C(=O)OCc2c1cc1n(c2=O)Cc2cc3c(CN(C)C)c(O)ccc3nc2-1` [TOPOTECAN], the “K DMPG” value in [3] worked out at 50 M⁻¹. In addition, in series [7], the “K DMPC” value is 10 M⁻¹.
